Data: ChEMBL document CHEMBL1152892, “Synthesis and biological evaluation of 3,6-disubstituted [1,2,4]triazolo[3,4-b][1,3,4]thiadiazole derivatives as a novel class of potential anti-tumor agents” (Eur J Med Chem, 2009)
Calls of active or inactive are those of the source. No cut-off for these calls is given here.

Columns and labels:
UACC-62 = test: Cytotoxicity against human UACC62 cells after 48 hrs by sulforhodamine B assay; type: functional
Method in brief: (§1)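 NCI human tumor panel. Cells in RPMI 1640 with 5% FBS and 2 mM L-glutamine, 5000–40,000 cells/well by growth characteristics, 24 h preincubation at 37 °C. Compound added at time zero at five 10-fold dilutions, top concentration agent-dependent. Incubated 48 h (5% CO2, 100% humidity), then sulforhodamine B stain and plate-reader OD. GI50 and TGI are the concentrations giving 50% and total growth inhibition, in µM.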

HCT-116 [1] = test: Cytotoxicity against human HCT116 cells after 48 hrs by sulforhodamine B assay; type: functional; method in brief: as §1
OVCAR-4 = test: Cytotoxicity against human OVCAR4 cells after 48 hrs by sulforhodamine B assay; type: functional; method in brief: as §1
HCT-116 [2] = test: Antitumor activity against human HCT116 cells xenografted in nude mouse; type: functional, cell-based
SR = test: Cytotoxicity against human SR cells after 48 hrs by sulforhodamine B assay; type: functional; method in brief: as §1
ACHN = test: Cytotoxicity against human ACHN cells after 48 hrs by sulforhodamine B assay; type: functional; method in brief: as §1
[3] = Cytotoxicity against human […] cells after 48 hrs by sulforhodamine B assay; type: functional; method in brief: as §1
[4] = biological target: Cyclin-dependent kinase 2 (Homo sapiens, UniProt P24941); test: Inhibition of CDK2/Cyclin A
TK-10 = test: Cytotoxicity against human TK10 cells after 48 hrs by sulforhodamine B assay; type: functional; details: TK-10, 48 h; method in brief: as §1
SNB-75 = test: Cytotoxicity against human SNB75 cells after 48 hrs by sulforhodamine B assay; type: functional; method in brief: as §1
[5] = Inhibition of CDK4/Cyclin D
CCRF-CEM = test: Cytotoxicity against human CCRF-CEM cells after 48 hrs by sulforhodamine B assay; type: functional; method in brief: as §1
HCT-15 = test: Cytotoxicity against human HCT15 cells after 48 hrs by sulforhodamine B assay; type: functional; details: HCT-15, 48 h; method in brief: as §1
A498 = test: Cytotoxicity against human A498 cells after 48 hrs by sulforhodamine B assay; type: functional; method in brief: as §1
OVCAR-3 = test: Cytotoxicity against human OVCAR-3 cells after 48 hrs by sulforhodamine B assay; type: functional; method in brief: as §1
HOP-92 = test: Cytotoxicity against human HOP92 cells after 48 hrs by sulforhodamine B assay; type: functional; details: HOP-92, 48 h; method in brief: as §1
MCF7 [6] = test: Cytotoxicity against human MCF7 cells after 48 hrs by sulforhodamine B assay; type: functional; details: MCF7, 48 h; method in brief: as §1
MCF7 [7] = test: Antitumor activity against human MCF7 cells assessed as cell growth at 10 uM after 48 hrs by sulforhodamine B assay; type: functional; details: MCF7, 48 h, read-out: Activity
Method in brief: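 NCI primary screen, single concentration 10^-5 M against MCF7, NCI-H460 and SF-268. Cells in RPMI 1640 with 5% FBS and 2 mM L-glutamine, seeded at 5000–40,000 cells/well by cell type, preincubated 24 h at 37 °C. Compound added at time zero, then 48 h incubation (5% CO2, 100% humidity). Growth read by sulforhodamine B optical density, reported as growth percentage.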

[8] = biological target: Cyclin-dependent kinase 1/cyclin B1 (Homo sapiens, UniProt P06493); test: Inhibition of CDK1/Cyclin B; type: protein-complex assay
Cyclin-dependent kinase 1/cyclin B1, sequence (P06493 whole entry): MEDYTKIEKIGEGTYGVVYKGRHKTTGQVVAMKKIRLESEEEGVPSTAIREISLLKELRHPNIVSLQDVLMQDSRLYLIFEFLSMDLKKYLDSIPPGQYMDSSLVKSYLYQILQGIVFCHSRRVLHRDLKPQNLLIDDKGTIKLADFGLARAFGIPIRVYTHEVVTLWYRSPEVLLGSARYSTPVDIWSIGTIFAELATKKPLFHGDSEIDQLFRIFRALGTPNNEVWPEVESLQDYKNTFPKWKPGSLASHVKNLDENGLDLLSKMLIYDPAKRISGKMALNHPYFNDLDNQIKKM
Cyclin-dependent kinase 1/cyclin B1, sequence (P14635 whole entry, further chain): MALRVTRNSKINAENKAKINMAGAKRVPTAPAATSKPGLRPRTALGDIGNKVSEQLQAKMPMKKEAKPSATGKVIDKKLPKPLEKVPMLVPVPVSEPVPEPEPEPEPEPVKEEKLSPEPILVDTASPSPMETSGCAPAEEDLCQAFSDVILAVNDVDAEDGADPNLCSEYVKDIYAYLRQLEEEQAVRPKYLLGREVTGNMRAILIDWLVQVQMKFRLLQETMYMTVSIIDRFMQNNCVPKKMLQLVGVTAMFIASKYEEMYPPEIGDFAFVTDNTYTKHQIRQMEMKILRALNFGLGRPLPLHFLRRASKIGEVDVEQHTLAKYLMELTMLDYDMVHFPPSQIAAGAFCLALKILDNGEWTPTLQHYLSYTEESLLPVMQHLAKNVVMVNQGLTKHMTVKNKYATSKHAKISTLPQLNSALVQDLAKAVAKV

NCI-H226 = test: Cytotoxicity against human NCI-H226 cells after 48 hrs by sulforhodamine B assay; type: functional; details: NCI-H226, 48 h; method in brief: as §1
KM12 = test: Cytotoxicity against human KM12 cells after 48 hrs by sulforhodamine B assay; type: functional; method in brief: as §1
SF-268 = test: Cytotoxicity against human SF268 cells after 48 hrs by sulforhodamine B assay; type: functional; method in brief: as §1
CAKI-1 = test: Cytotoxicity against human Caki1 cells after 48 hrs by sulforhodamine B assay; type: functional; details: CAKI-1, 48 h; method in brief: as §1
HOP-62 = test: Cytotoxicity against human HOP62 cells after 48 hrs by sulforhodamine B assay; type: functional; details: HOP-62, 48 h; method in brief: as §1
HCC 2998 = test: Cytotoxicity against human HCC2998 cells after 48 hrs by sulforhodamine B assay; type: functional; method in brief: as §1
BT-549 = test: Cytotoxicity against human BT549 cells after 48 hrs by sulforhodamine B assay; type: functional; details: BT-549, 48 h; method in brief: as §1
Hs-578T = test: (§2) Cytotoxicity against human Hs 578T cells after 48 hrs by sulforhodamine B assay; type: functional; method in brief: as §1
SF-539 = test: Cytotoxicity against human SF539 cells after 48 hrs by sulforhodamine B assay; type: functional; method in brief: as §1
NCI-H322M = test: Cytotoxicity against human NCI-H322M cells after 48 hrs by sulforhodamine B assay; type: functional; method in brief: as §1
LOX IMVI = test: Cytotoxicity against human LOXIMVI cells after 48 hrs by sulforhodamine B assay; type: functional; method in brief: as §1
[9] = as §2; type: functional; method in brief: as §1

Compound: Clc1ccc(OCc2nnc3sc(SSc4nn5c(COc6ccc(Cl)cc6)nnc5s4)nn23)cc1
- GI50 (UACC-62; UACC-62, 48 h): 44.7 µM
- pGI50 (HCT-116 [1]): inactive
- GI50 (OVCAR-4; OVCAR-4, 48 h): 46.8 µM
- Activity (HCT-116 [2]): inactive
- GI50 (SR): 14.1 µM
- pGI50 (ACHN): inactive
- GI50 [3]: 44.7 µM
- IC50 [4]: 0.82 µM
- GI50 (TK-10): 72.4 µM
- pGI50 (SNB-75): inactive
- IC50 [5]: 8 µM
- GI50 (CCRF-CEM): 75.9 µM
- GI50 (HCT-15): 87.1 µM
- GI50 (A498; A498, 48 h): 28.8 µM
- GI50 (OVCAR-3; OVCAR-3, 48 h): 35.5 µM
- GI50 (HOP-92): 18.2 µM
- GI50 (MCF7 [6]): 44.7 µM
- growth at 10 µM (MCF7 [7]): 147%
- IC50 [8]: 11 µM
- GI50 (NCI-H226): 87.1 µM
- pGI50 (KM12): inactive
- pGI50 (SF-268): inactive
- GI50 (CAKI-1): 77.6 µM
- GI50 (HOP-62): 66.1 µM
- GI50 (HCC 2998; HCC 2998, 48 h): 16.2 µM
- GI50 (BT-549): 47.9 µM
- pGI50 (Hs-578T): inactive
- pGI50 (SF-539): inactive

Compound: Nc1ccc(-c2nn3c(COc4ccc(Cl)cc4)nnc3s2)cc1
- pGI50 (UACC-62): inactive
- GI50 (HCT-116 [1]; HCT-116, 48 h): 34.7 µM
- pGI50 (OVCAR-4): inactive
- Activity (HCT-116 [2]): inactive
- GI50 (SR): 91.2 µM
- GI50 (ACHN): 53.7 µM
- GI50 [3]: 77.6 µM
- IC50 [4]: 0.33 µM
- GI50 (TK-10): 85.1 µM
- pGI50 (NCI-H322M): inactive
- IC50 [5]: 2.1 µM
- GI50 (CCRF-CEM): 10 µM
- pGI50 (A498): inactive
- pGI50 (OVCAR-3): inactive
- GI50 (HOP-92): 97.7 µM
- GI50 (MCF7 [6]): 40.7 µM
- growth at 10 µM (MCF7 [7]): 128%
- IC50 [8]: 6.5 µM
- GI50 (NCI-H226): 7.24 µM
- GI50 (KM12; KM12, 48 h): > 100 µM
- GI50 (SF-268; SF-268, 48 h): 46.8 µM
- GI50 (CAKI-1): 49 µM
- GI50 (HOP-62): 20.4 µM
- pGI50 (HCC 2998): inactive
- pGI50 (LOX IMVI): inactive
- GI50 [9]: 87.1 µM
- GI50 (SF-539; SF-539, 48 h): 34.7 µM
